Data on 14 compounds can be found in ChEMBL document CHEMBL1828588, “Arylamides hybrids of two high-affinity σ2 receptor ligands as tools for the development of PET radiotracers” (Eur J Med Chem, 2011).

The nature of series [1]: Displacement of [3H]-DTG from sigma 2 receptor in rat liver membrane after 30 mins by radioligand binding assay. It counts as cell membranes. In a few lines:
(§1)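 […] (30 Ci/mmol) radioligand binding per Matsumoto et al. IC50 taken from six to nine drug concentrations, in two or three experiments with duplicate samples. Ki obtained by non-linear curve fitting. Tested as hydrochloride salts.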
Background: Displacement assays read how much labelled ligand stays bound in the presence of the test substance.

The target of series [2] is Sigma non-opioid intracellular receptor 1 (Cavia porcellus, UniProt Q60492). Briefly: Displacement of [3H]-pentazocine from sigma 1 receptor in guinea pig brain after 30 mins by radioligand binding assay.
Series [3] can be described thus: Inhibition of P-gp in dog MDCK-MDR1 cells by calcein-AM assay. It counts as cell-based, Canis lupus familiaris. The essentials: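 MDCK-MDR1 cells overexpressing P-gp, grown in DMEM high glucose with 10% FBS and 2 mM glutamine at 37 °C under 5% CO2. Seeded at 50,000 cells/well and left overnight to confluence. Compound added for 30 min at 37 °C, then calcein-AM (final 2.5 µM in PBS) for 30 min. Wells washed with ice-cold PBS. Fluorescence read at 485/535 nm. EC50 from % increase over untreated basal versus log dose.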

Series [4] is described as follows: Selectivity ratio of Ki for sigma 1 receptor in guinea pig brain to Ki for sigma 2 receptor in rat liver membrane. It counts as cell membranes.
A short description of series [5]: Lipophilicity, log D of the compound at pH 7.4. It counts as physicochemical. To be noted: buffer. The essentials: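 LogD calculated for compounds at pH 7.4.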
The species entered for series [6] is Rattus norvegicus. Briefly: Displacement of [3H]-DTG from sigma 2 receptor in rat liver membrane at […] after 30 mins by radioligand binding assay. It is filed as cell membranes. The essentials: as §1

Chain of Sigma non-opioid intracellular receptor 1 (Q60492 whole entry): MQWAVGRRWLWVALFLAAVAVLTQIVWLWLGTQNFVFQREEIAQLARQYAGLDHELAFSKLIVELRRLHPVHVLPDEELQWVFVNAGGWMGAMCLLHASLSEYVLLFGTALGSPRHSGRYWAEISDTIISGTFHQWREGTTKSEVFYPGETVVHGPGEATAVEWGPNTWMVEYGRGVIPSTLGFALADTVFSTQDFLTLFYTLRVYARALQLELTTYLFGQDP

In the case of `COc1cccc2c1CCCC2C(=O)NCCCN1CCN(C2CCCCC2)CC1` (stereo not drawn), the inhibition constant (Ki) in series [1] came to 0.0165 µM; in series [2], 0.0351 µM. The EC50 in series [3] is 8.6 µM. Further, in series [4], the Ratio Ki is 2. Besides, in series [5], the pH-dependent lipophilicity (logD) was determined as 2.46.

`COc1cc(Br)cc(C(=O)NCCCN2CCN(C3CCCCC3)CC2)c1OC`: the Ki in series [1] is 0.0212 µM; in series [2], 0.0258 µM. For the same compound, in series [3], the EC50 was 2.7 µM. Besides, the Ratio Ki in series [4] was determined as 1.2. The compound further had a logD in series [5] of 2.43.

Regarding `COc1cc2c(cc1OC)CN(CCCN1CCc3ccccc3C1=O)CC2`, the inhibition constant (Ki) in series [1] was found to be 0.00484 µM; in series [2] it was 0.709 µM. Further, the EC50 in series [3] is 12 µM. Further, in series [4], the Ratio Ki came to 147. The compound also displayed a pH-dependent lipophilicity (logD) in series [5] of 2.25.

Take `COc1cc2c(cc1OC)CN(CCCNC(=O)c1cc(C)ccc1OC)CC2`: the inhibitory constant (Ki) in series [1] came to 0.00263 µM; in series [2] it was 0.534 µM. Moreover, the concentration giving a half-maximal response (EC50) in series [3] is 5.3 µM. Further, the Ratio Ki in series [4] was 203. In series [5], this compound registered a logD of 2.7.

Take `COc1cc(Br)c(C(=O)NCCCN2CCc3cc(OC)c(OC)cc3C2)cc1OC`: the inhibitory constant (Ki) in series [1] turned out to be 0.0509 µM; in series [2] it was 2.57 µM. For the same compound, the concentration for a half-maximal effect (EC50) in series [3] was 45 µM. In addition, the Ratio Ki in series [4] is 50. Besides, the logD in series [5] turned out to be 2.89.

As to `COc1cc2c(cc1OC)CN(CCCNC(=O)c1cc(Br)cc(OC)c1OC)CC2`, the inhibition constant Ki worked out at 0.0129 µM in series [1] and 4.4 µM in series [2]. In series [3], the half-maximal effective concentration (EC50) was 2.5 µM. Moreover, the Ratio Ki in series [4] came out at 341. In series [5], this compound displayed a logD of 3.22.

`COc1ccc(C)cc1C(=O)NCCCN1CCN(C2CCCCC2)CC1`: the values for the inhibition constant Ki in series [1] and in series [2] were 0.0261 µM and 0.0455 µM, respectively. For the same compound, in series [3], the EC50 is 8.6 µM. The Ratio Ki in series [4] amounted to 1.7. The compound also yielded a log distribution coefficient (logD) in series [5] of 1.94.

Compound `COc1cccc2c1CCCC2CCCN1CCN(C2CCCCC2)CC1` (stereo not drawn) returned a Ki in series [1] of 0.00068 µM. The half-maximal effective concentration (EC50) in series [3] is 3 µM. For the same compound, the pH-dependent lipophilicity (logD) in series [5] was determined as 3.75.

With `COc1cc(Br)c(C(=O)NCCCN2CCN(C3CCCCC3)CC2)cc1OC`, the figures for the inhibition constant (Ki) in series [1] and in series [2] were 0.467 µM and 0.268 µM, respectively. Also, the 50% effective concentration (EC50) in series [3] was 45 µM. Also, in series [4], the Ratio Ki amounted to 0.6. In series [5], the logD was 2.11.

On to `O=C1c2ccccc2CCN1CCCN1CCN(C2CCCCC2)CC1`, for which the Ki in series [1] was found to be 0.0266 µM; in series [2], 0.0247 µM. Moreover, the EC50 in series [3] is 20 µM. The Ratio Ki in series [4] was 1. In series [5], the log distribution coefficient (logD) turned out to be 1.49.

For the compound `COc1cc2c(cc1OC)CN(CCCCNC(=O)c1cc(C)ccc1OC)CC2`, the inhibitory constant (Ki) came to 0.00868 µM in series [1] and 2.15 µM in series [2]. In addition, the EC50 in series [3] was 1.6 µM. The Ratio Ki in series [4] was 247. Besides, the logD in series [5] came to 2.83.

`COc1cc2c(cc1OC)CN(CCCC1CCCc3c(OC)cccc31)CC2` (stereo not drawn) registered an inhibition constant Ki in series [2] of 0.151 µM. For the same compound, in series [3], the concentration for a half-maximal effect (EC50) is 1.1 µM. The same compound gave an Activity in series [6] of 96%. The compound also returned a logD in series [5] of 4.33.

For the compound `COc1cc2c(cc1OC)CN(CCCNC(=O)C1CCCc3c(OC)cccc31)CC2` (stereo not drawn), the Ki in series [1] was found to be 0.0211 µM; in series [2], 0.146 µM. In series [3], the concentration for a half-maximal effect (EC50) is 2.7 µM. In addition, the Ratio Ki in series [4] amounted to 7. The compound further displayed a logD in series [5] of 3.21.

With `Cc1ccccc1NC(=N)Nc1ccccc1C` [DITOLYLGUANIDINE], the affinity in series [1], expressed as Ki, was 0.0263 µM.

A word on the Ki: it is a measure of affinity in units of concentration, obtained from inhibition or displacement. High values mean lower affinity, low ones higher affinity. What is called EC50 is the concentration giving half of the maximal effect. In general, logD refers to the decadic logarithm of the distribution of all forms, ionised or not, between an organic phase and buffer at a given pH. Lower therefore signals a more hydrophilic compound.
